Results published in ChEMBL document CHEMBL4145605, “Evodialones A and B: Polyprenylated Acylcyclopentanone Racemates with a 3-Ethyl-1,1-diisopentyl-4-methylcyclopentane Skeleton from Evodia lepta” (2018).
Converted amounts (≈) assume the structure as drawn.

Experiments:
Type in all cases: functional
Escherichia coli = experiment: Antibacterial activity against Escherichia coli ATCC 25922 measured after 16 hrs by turbidimetric method; settings: ATCC 25922, 16 h
Outline: (§1)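 In vitro panel of four Gram-positive bacteria, three Gram-negative bacteria and six fungal strains. Activity is reported as MIC in μM. Culture and assay protocols follow an earlier method, with details in the Supporting Information.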

Staphylococcus aureus = experiment: Antibacterial activity against Staphylococcus aureus ATCC 25923 measured after 16 hrs by turbidimetric method; settings: ATCC 25923, 16 h; outline: as §1
[1] = system: Staphylococcus epidermidis; experiment: Antibacterial activity against Staphylococcus epidermidis ATCC 12228 measured after 16 hrs by turbidimetric method; settings: ATCC 12228, 16 h; outline: as §1
Enterococcus faecalis = experiment: Antibacterial activity against Enterococcus faecalis ATCC 29212 measured after 16 hrs by turbidimetric method; settings: ATCC 29212, 16 h; outline: as §1
Nakaseomyces glabratus = experiment: Antifungal activity against Candida glabrata ATCC 2001 measured after 48 hrs by turbidimetric method; settings: CBS 138, 48 h; outline: as §1
Bacillus subtilis = experiment: Antibacterial activity against Bacillus subtilis ATCC 21332 measured after 16 hrs by turbidimetric method; settings: ATCC 21332, 16 h; outline: as §1
Klebsiella pneumoniae = experiment: Antibacterial activity against Klebsiella pneumoniae ATCC 700603 measured after 16 hrs by turbidimetric method; settings: Klebsiella pneumoniae, 700603, 16 h; outline: as §1
Clavispora lusitaniae = experiment: Antifungal activity against Candida lusitaniae ATCC 34449 measured after 48 hrs by turbidimetric method; settings: ATCC 34449, 48 h; outline: as §1
Pichia kudriavzevii = experiment: Antifungal activity against Candida krusei ATCC 6258 measured after 48 hrs by turbidimetric method; settings: ATCC 6258, 48 h; outline: as §1
Candida albicans = experiment: Antifungal activity against Candida albicans ATCC 60193 measured after 48 hrs by turbidimetric method; settings: ATCC 60193, 48 h; outline: as §1
Candida parapsilosis = experiment: Antifungal activity against Candida parapsilosis ATCC 22019 measured after 48 hrs by turbidimetric method; settings: Lodderomyces parapsilosis, ATCC 22019, 48 h; outline: as §1
Enterobacter cloacae = experiment: Antibacterial activity against Enterobacter cloacae ATCC 700323 measured after 16 hrs by turbidimetric method; settings: ATCC 700323, 16 h; outline: as §1
[2] = system: Meyerozyma guilliermondii; experiment: Antifungal activity against Candida guilliermondii ATCC 6260 measured after 48 hrs by turbidimetric method; settings: ATCC 6260, 48 h; outline: as §1

Row | MIC (Escherichia coli) [µM] | MIC (Staphylococcus aureus) [µM] | MIC [1] [µM] | MIC (Enterococcus faecalis) [µM] | MIC (Nakaseomyces glabratus) [µM] | MIC (Bacillus subtilis) [µM] | MIC (Klebsiella pneumoniae) [µM] | MIC (Clavispora lusitaniae) [µM] | MIC (Pichia kudriavzevii) [µM] | MIC (Candida albicans) [µM] | MIC (Candida parapsilosis) [µM] | MIC (Enterobacter cloacae) [µM] | MIC [2] [µM] | SMILES
1 | > 200 | > 200 | > 200 | > 200 | > 200 | > 200 | > 200 | > 200 | > 200 | > 200 | > 200 | > 200 | > 200 | COC(=O)[C@@]1(O)C(=O)[C@@]2(CC=C(C)C)C[C@@H](O)C(C)(C)OC2=C1C(C)=O
2 |  |  |  |  | < 0.5 |  |  | 8.7 (≈ 8.04 µg/mL) | < 0.5 | < 0.5 | < 0.5 |  | < 0.5 | C[C@@H]1[C@H](O)[C@@H](C)/C=C/C=C/C=C/C=C/C=C/C=C/C=C/[C@H](O[C@@H]2O[C@H](C)[C@@H](O)[C@H](N)[C@@H]2O)C[C@@H]2O[C@](O)(C[C@@H](O)C[C@@H](O)[C@H](O)CC[C@@H](O)C[C@@H](O)CC(=O)O[C@H]1C)C[C@H](O)[C@H]2C(=O)O [AMPHOTERICIN B]
3 | > 200 | > 200 | > 200 | > 200 | 34.2 (≈ 12.5 µg/mL) | > 200 | > 200 | 68.3 (≈ 25 µg/mL) | 137 (≈ 50.1 µg/mL) | 137 (≈ 50.1 µg/mL) | 17.1 (≈ 6.27 µg/mL) | > 200 | 68.3 (≈ 25 µg/mL) | COC(=O)[C@]1(O)C(=O)[C@]2(CC=C(C)C)C[C@@H](O)C(C)(C)OC2=C1C(C)=O
4 | > 200 | > 200 | > 200 | > 200 | 34.2 (≈ 12.5 µg/mL) | > 200 | > 200 | 68.3 (≈ 25 µg/mL) | 137 (≈ 50.1 µg/mL) | 137 (≈ 50.1 µg/mL) | 17.1 (≈ 6.27 µg/mL) | > 200 | 34.2 (≈ 12.5 µg/mL) | COC(=O)[C@@]1(O)C(=O)[C@@]2(CC=C(C)C)C[C@H](O)C(C)(C)OC2=C1C(C)=O
